According to publication PMC3841656 (Pharmaceutical Research, 2013):

Legend:
Format in all cases: physicochemical
[1] = Equilibrium solubility in soybean oil; conditions: 37°C, HPLC
Procedure, shortened: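 The drug was added in excess to triplicate sealed glass vials of soybean oil (2 g, later 1 g), vortexed and incubated at 37°C. Samples were taken at 24, 48 and 72 h or longer after centrifugation at 37°C, 2,800 g for 30 min. Supernatant (20–30 mg) was diluted in 66% v/v chloroform/methanol and quantified by C18 RP-HPLC-UV against a standard curve. Equilibrium was taken when consecutive 24-h points differed <10%; mean ± SD, n ≥ 3.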

[2] = Equilibrium solubility in PEG400, ambient conditions; conditions: PEG400, 37°C, ambient milieu (0.32% w/w water)
Procedure, shortened: (§1)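 Excess drug was added to triplicate sealed glass vials of excipient (2 g, later 1 g) and held at 37°C with periodic vortexing. Vials were centrifuged at 37°C, 2,800 g for 30 min and sampled at 24, 48 and 72 h or longer. Supernatant (20–30 mg) was diluted in 7% v/v chloroform/methanol and analysed by C18 RP-HPLC-UV. Equilibrium was taken when consecutive 24-h samples differed <10%; mean ± SD, n ≥ 3.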

[3] = Solubility in PEG400 under dry conditions; conditions: two tailed t-test, ambient vs dry
[4] = Equilibrium solubility in polysorbate 80; conditions: polysorbate 80, 37°C, HPLC
Procedure, shortened: as §1

| Compound | equilibrium solubility in SBO [1] | equilibrium solubility in PEG400 [2] | further results |
| --- | --- | --- | --- |
| CCOc1nc2cccc(C(=O)O)c2n1Cc1ccc(-c2ccccc2-c2nnn[nH]2)cc1 [Candesartan] | less than the limit of detection | 13.8 ± 1.5 mg/g |  |
| COc1ccc2c(c1)c(CC(=O)O)c(C)n2C(=O)c1ccc(Cl)cc1 [Indomethacin] |  |  | difference in PEG400 solubility between ambient and dry conditions [3]: no significant difference |
| N[C@@H](Cc1cc(I)c(Oc2cc(I)c(O)c(I)c2)c(I)c1)C(=O)O [Levothyroxine] | less than the limit of detection |  |  |
| CC(C)(Oc1ccc(CCNC(=O)c2ccc(Cl)cc2)cc1)C(=O)O [Bezafibrate] | less than the limit of detection |  |  |

More lines, main results first:

| equilibrium solubility in SBO [1] | equilibrium solubility in PEG400 [2] | Compound | further results |
| --- | --- | --- | --- |
| less than the limit of detection |  | COc1ccc(Cl)cc1C(=O)NCCc1ccc(S(=O)(=O)NC(=O)NC2CCCCC2)cc1 [Glibenclamide] |  |
|  | high solubility | CC(C)(C)NC(=O)[C@@H]1C[C@@H]2CCCC[C@@H]2CN1C[C@@H](O)[C@H](Cc1ccccc1)NC(=O)[C@H](CC(N)=O)NC(=O)c1ccc2ccccc2n1 [Saquinavir] |  |
|  | high solubility | C#C[C@]1(O)CC[C@H]2[C@@H]3CCc4cc(O)ccc4[C@H]3CC[C@@]21C [Ethinylestradiol] | equilibrium solubility in PS80 [4]: high solubility |
